Columns and labels:
HCC-1954 cells = assay: Fluorescent microscopy of peptide binding, HCC-1954; format: cell-based; details: fixed cells, peptide 250 nM, 1 h room temperature, neutravidin-AlexaFluor488
How it was run: (§1)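 Cells fixed in 10 % formalin and dried onto slides overnight. Rehydrated in TBS, then blocked with 2 % BSA in TBS for 1 h. Biotinylated test peptide at 250 nM in 0.1 % TBST for 1 h at room temperature, then 3× washes with 0.1 % TBST. Neutravidin-AlexaFluor488 for 1 h at room temperature. Mounted in DAPI-containing medium and imaged on an inverted microscope.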

MDA-MB-453 cells = assay: Fluorescent microscopy of peptide binding, MDA-MB-453; format: cell-based, human; details: fixed cells, peptide 250 nM, 1 h room temperature, neutravidin-AlexaFluor488
How it was run: as §1

HER3 = details: human, in vivo; cited from earlier work

Compound	binding by fluorescent microscopy, HCC-1954 (HCC-1954 cells)	binding by fluorescent microscopy, MDA-MB-453 (MDA-MB-453 cells)	specific accumulation measured by tumor-to-blood ratio (HER3)
CC(C)C[C@@H]1NC(=O)[C@@H](NC(=O)CNC(=O)CNC(=O)CNC(=O)CCCC[C@@H]2SC[C@@H]3NC(=O)N[C@@H]32)CSSC[C@@H](C(=O)O)NC(=O)[C@H](CO)NC(=O)[C@H](CCCNC(=N)N)NC(=O)[C@H](Cc2ccccc2)NC(=O)[C@H](CCCCN)NC(=O)[C@H]([C@@H](C)O)NC(=O)[C@@H]2CCCN2C1=O [biotinylated-HER3P1]	almost no visualization	high binding	–
^64Cu-labeled DOTA-conjugated patritumab: 64Cu-labeled DOTA conjugate of the anti-HER3 antibody patritumab	–	–	approximately 1

From PMC7339641 (Molecular imaging and biology, 2018)
